# Screens from PubChem.
# TRPC4 agonist: opens the mouse TRPC4 cation channel; B-score at 10 µM; actives 0.49% (n = 310,000); HEK293 TRPC4beta/mu-opioid, Fluo4 calcium fluorescence; active compounds read high; Q9QUQ5; AID 2237;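 active means B-score above 5 SD of library B-scores, and initial fluorescence ratio not above library mean plus 5 SD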;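 further: positive B-score marks a calcium rise read as TRPC4 activation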
# Target sequence (Q9QUQ5 whole entry, looked up): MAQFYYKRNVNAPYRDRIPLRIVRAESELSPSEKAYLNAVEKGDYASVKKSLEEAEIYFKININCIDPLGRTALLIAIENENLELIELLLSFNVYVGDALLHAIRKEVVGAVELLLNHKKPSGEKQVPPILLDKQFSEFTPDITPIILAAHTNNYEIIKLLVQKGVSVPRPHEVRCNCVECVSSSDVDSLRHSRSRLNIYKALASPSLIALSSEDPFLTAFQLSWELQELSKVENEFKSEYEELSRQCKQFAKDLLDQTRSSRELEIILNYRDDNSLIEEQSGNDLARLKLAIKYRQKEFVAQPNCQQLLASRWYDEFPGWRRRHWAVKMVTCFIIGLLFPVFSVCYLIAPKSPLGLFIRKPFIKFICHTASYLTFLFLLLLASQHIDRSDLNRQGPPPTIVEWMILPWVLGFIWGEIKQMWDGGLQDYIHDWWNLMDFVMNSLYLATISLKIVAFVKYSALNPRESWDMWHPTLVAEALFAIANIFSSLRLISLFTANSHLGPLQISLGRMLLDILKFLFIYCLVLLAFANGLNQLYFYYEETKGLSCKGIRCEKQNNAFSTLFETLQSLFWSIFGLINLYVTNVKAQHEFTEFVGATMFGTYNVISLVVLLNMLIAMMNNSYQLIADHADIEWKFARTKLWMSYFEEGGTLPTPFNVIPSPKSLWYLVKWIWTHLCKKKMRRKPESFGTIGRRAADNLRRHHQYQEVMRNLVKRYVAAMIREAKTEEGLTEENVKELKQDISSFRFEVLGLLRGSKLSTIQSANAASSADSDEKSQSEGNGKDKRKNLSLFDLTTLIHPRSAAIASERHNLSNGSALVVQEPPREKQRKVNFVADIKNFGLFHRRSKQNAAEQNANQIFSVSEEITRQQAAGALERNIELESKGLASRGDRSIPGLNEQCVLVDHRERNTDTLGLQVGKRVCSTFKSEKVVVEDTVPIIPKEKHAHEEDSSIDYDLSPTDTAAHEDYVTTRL
#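 Technique: kinetic Fluo4 calcium fluorescence; Test system: TRPC4beta and mu-opioid receptor HEK293 stable cells; Measure: B-scored integrated calcium fluorescence ratio; Benchmarks: low control buffer alone, high control maximal DAMGO; Schedule: 45 min room-temperature Fluo4 loading, 110 s read.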
# TRPC6 activator: mouse TRPC6 channel activation | Q61143 | HEK293-TRPC6 membrane potential dye fluorescence; active compounds read high | B-score at 10 µM | actives 0.13% (n = 310,000);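 active means B-score of the integrated fluorescence ratio above library mean plus 3 SD, and starting fluorescence ratio within library mean plus 5 SD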;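 further: higher score means more depolarization so channel activation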
# TRPC4 potent: allosteric potentiators of mouse TRPC4 channel; Q9QUQ5; HEK293 TRPC4beta/mu-opioid, DAMGO EC20, Fluo-4 Ca2+ flux; active compounds read high; B-score at 10 µM; actives 0.42% (n = 310,000); AID 2227;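 active means B-score of calcium response area above 5 SD of library B-scores, with initial fluorescence ratio within 5 SD of library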;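 further: B-score of integrated fluorescence ratio over time as area under calcium response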
# TRPC6 inh: blocks the mouse TRPC6 cation channel | HEK293-TRPC6, membrane potential dye, ACh-evoked depolarization; active compounds read low | actives 1.1% (n = 310,000) | B-score at 10 µM | Q61143;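 active means B-score under library mean minus 3 SD, initial fluorescence not abnormally high, positive integrated signal ratio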;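 further: B-score derived from integrated fluorescence ratio over the kinetic read; more negative B-score means stronger inhibition of depolarization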
# TRPC4 block: TRPC4 (mouse) channel inhibition; HEK293 TRPC4beta/mu-opioid, DAMGO-evoked Fluo4 calcium flux; active compounds read low; B-score at 10 µM; actives 0.39% (n = 300,000);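 active means B-score over 3 SD under the library average, no early fluorescence shift, positive overall ratio signal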
#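 Assay system: HEK293 cells with stable TRPC4beta plus mu-opioid receptor expression; Probe or stimulus: DAMGO in two steps, submaximal then maximal; Dosing: single-point compound dosing; Measured by: Fluo4 calcium-dye fluorescence, kinetic read; Read-out basis: B score from integrated Fluo4 fluorescence ratio.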
# TRPC4 spec 2: second check of whether TRPC6 inhibitors also affect mouse TRPC4; AID 2776; actives 42% (n = 920); shares compounds with TRPC6 inh; HEK293 TRPC4/MOR, membrane potential dye fluorescence; channel activated by saturating DAMGO dose; inhibition, % at 10 µM;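 active means compounds whose fluorescence signal differed from control wells by over 3 SD, either direction, in both duplicate plates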
# TRPC4 spec: mouse TRPC4 off-target activity of TRPC6 inhibitors; shares compounds with TRPC6 inh; HEK293 TRPC4/mu-opioid, membrane potential fluorescence; activity change, negative = inhibition, % at 10 µM; actives 61% (n = 920); AID 2777;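 active means rise or fall in signal beyond 3 SD of buffer-only wells in both replicate plates, either sign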;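 further: integrated kinetic ratio of fluorescence range over baseline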
# HEK293 MPD ctr 2-1: second counter-screen for TRPC6 inhibitors: parental HEK293 cells; parental HEK293 membrane potential dye fluorescence; maximal acetylcholine challenge after compound addition; actives 31% (n = 920); AID 2779; signal change vs control, % at 10 µM; shares compounds with TRPC6 inh;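 active means membrane potential signal moving either way by over 3 SD of the maximum-effect control, in both duplicate plates, meaning non-specific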
# HEK293 MPD ctr-1: parental HEK293 nonspecific activity of TRPC6 inhibitors | parental HEK293 membrane potential dye fluorescence | membrane potential signal change, % at 10 µM | shares compounds with TRPC6 inh | actives 60% (n = 920);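 active means membrane potential signal shifting up or down by more than 3 SD of buffer-only wells, on both duplicate plates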
# HEK293 MPD ctr-2: checks TRPC6 modulator effects in parental HEK293 cells. shares compounds with TRPC6 inh. actives 51% (n = 2,400). membrane potential signal change, % at 10 µM. membrane potential dye fluorescence;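 active means membrane potential signal moves up or down beyond 5 SD from buffer-only wells, on both duplicate plates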
# HEK293 MPD ctr 2-2: second check of TRPC6 modulator effects in parental HEK293 cells | AID 488926 | membrane potential dye fluorescence; after compound, maximal acetylcholine stimulation | inhibition, % at 10 µM | shares compounds with TRPC6 inh | actives 14% (n = 2,400);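 active means membrane potential signal drops by more than 5 SD from the mean control signal, in both duplicate plates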;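 further: plate controls were acetylcholine ECmax control wells for no effect and buffer only wells for full effect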
# TRPC4 ctr mod: selectivity of TRPC6 modulators against mouse TRPC4; HEK293 TRPC4/mu-opioid, membrane potential fluorescence; AID 488927; shares compounds with TRPC6 inh; actives 69% (n = 2,400); percent change from control (negative = decrease, positive = increase), % at 10 µM;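 active means membrane potential signal moved up or down beyond 5 SD of buffer control wells, in both duplicate plates, actives on both sides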;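 further: plate controls were assay buffer wells for no effect and DAMGO maximal-effect wells for full effect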
# TRPC4 ctr inh 2: second selectivity test of TRPC6 modulators against mouse TRPC4. inhibition, % at 10 µM. actives 55% (n = 2,400). HEK293 TRPC4/mu-opioid, membrane potential dye fluorescence; stimulated with maximal-effect DAMGO. shares compounds with TRPC6 inh;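 active means drop in membrane potential signal beyond 5 SD of the control wells in both duplicate plates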;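 further: TRPC4 counter screen for TRPC6 hits run under conditions tuned for TRPC6 not TRPC4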
# TRPC6 inh conf: confirmation of mouse TRPC6 inhibitors; shares compounds with TRPC6 inh; HEK293-TRPC6, membrane potential dye, ACh-evoked depolarization; inhibition, % at 10 µM; actives 43% (n = 3,300);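 active means fluorescence ratio falls more than 5 SD below the full-stimulation control mean, in both duplicate runs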;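 further: integrated fluorescence ratio of peak minus minimum over baseline after agonist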
# TRPC6 act conf: mouse TRPC6 activator confirmation | shares compounds with TRPC6 inh | HEK293-TRPC6 membrane potential dye fluorescence, FDSS | activation, % at 10 µM | actives 11% (n = 2,800) | AID 488961;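 active means ratio signal rise beyond 5 SD above unstimulated control wells' mean, seen in both duplicate runs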;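 further: plate controls were buffer EC0 wells for no effect and acetylcholine ECmax response for full effect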
# Numbers without * were called inactive; i = inactive; · = not tested or not shown; + = active, no number. The list is not random: actives were taken first. Their share in the collection is about 2.3%.
SMILES,TRPC4 agonist,TRPC6 activator,TRPC4 potent,TRPC6 inh,TRPC4 block,HEK293 MPD ctr-2,HEK293 MPD ctr 2-2,TRPC4 ctr mod,TRPC4 ctr inh 2,TRPC6 inh conf,TRPC6 act conf,others
c1ccc(Cn2nnc3cnccc32)cc1,i,i,i,-8.1*,-5*,·,·,·,·,i,i,TRPC4 spec 2=i;TRPC4 spec=i;HEK293 MPD ctr 2-1=i;HEK293 MPD ctr-1=i
CCCc1nc(NCC2CCCO2)c2nnn(Cc3ccccc3)c2n1 (stereo unspecified),i,i,i,i,i,·,·,·,·,·,·,
CN1CCN(c2ccc([N+](=O)[O-])cc2NC(=O)c2ccccc2)CC1,i,i,i,-6.4*,i,-323%*,i,-50%*,36%*,i,i,
CCN(c1ccccc1)S(=O)(=O)c1ccc(C(=O)N(CCN(C)C)c2nc3c(F)cc(F)cc3s2)cc1,i,i,i,i,i,·,·,·,·,·,·,
CCOc1ccc(S(=O)(=O)NCc2ccc(OC)cc2)c2cccnc12,i,i,i,i,i,·,·,·,·,·,·,
Cc1ccc2cc(CN(CCN3CCCC3)C(=O)Nc3ccccc3)c(=O)[nH]c2c1C,i,i,i,-5*,i,i,i,i,54%*,46%*,i,
CCOC(=O)C1(Cc2cccc(F)c2)CCN(Cc2ccon2)CC1,i,i,i,i,i,·,·,·,·,·,·,
O=C(N/N=C/c1sc(N2CCOCC2)nc1-c1ccccc1)c1cccc(S(=O)(=O)N2CCCC2)c1,i,i,i,-5.9*,i,454%*,i,-56%*,i,i,i,
Cc1ccc(N(CC(=O)NC2CCCC2)C(=O)c2nsc(Cl)c2Cl)cc1,i,i,i,i,i,·,·,·,·,·,·,
Cc1cc(N2CCN(C)CC2)nc2ccc(NC(=S)NCCC(C)C)cc12,i,i,i,-6.2*,i,-110%*,i,-27%*,72%*,56%*,i,
CC(C)c1cc(C(=O)N2CCCC(C(=O)c3ccc4ccccc4c3)C2)on1 (stereo unspecified),i,i,i,i,i,·,·,·,·,·,·,
COCCNC(=O)c1cc2nc(-c3ccc(F)cc3)cc(C(F)(F)F)n2n1,i,i,i,i,i,·,·,·,·,·,·,
N=c1c(C(=O)NCCN2CCOCC2)cc2c(=O)n3ccccc3nc2n1CCc1ccccc1,i,i,i,-7.8*,i,·,·,·,·,99%*,i,TRPC4 spec 2=64%*;TRPC4 spec=-20%*;HEK293 MPD ctr 2-1=-78%*;HEK293 MPD ctr-1=-246%*
CCN(CC)C(=O)Oc1ccc2oc(=O)cc(-c3cc4cccc(OC)c4o3)c2c1,i,i,i,i,i,·,·,·,·,·,·,
COc1ccc2nc(N(CCN(C)C)C(=O)c3ccc4c(c3)OCCO4)sc2c1,i,i,i,-5.1*,i,i,i,-24%*,72%*,64%*,i,
O=C(NCCCn1ccnc1)c1cc2cc([N+](=O)[O-])ccc2oc1=O,i,i,i,-5*,i,-83%*,i,-15%*,i,i,i,
CCCCN(CC)CCCNC(=O)c1cc2c(=O)n(CC)c3ccccc3c2s1,i,i,i,i,i,·,·,·,·,·,·,
NCCc1ccc(O)c(O)c1,i,i,i,-5.3*,i,i,i,i,i,i,i,
COc1ccc(CCN(C(=O)c2snc(C(N)=O)c2N)C(C(=O)NCC2CCCO2)c2ccc(F)cc2)cc1OC (stereo unspecified),i,i,i,i,i,·,·,·,·,·,·,
COC(=O)C(NC(=O)c1ccc(C)cc1)(Nc1cccc(C)n1)C(F)(F)F (stereo unspecified),i,i,i,-7.2*,i,·,·,·,·,63%*,·,TRPC4 spec 2=i;TRPC4 spec=i;HEK293 MPD ctr 2-1=i;HEK293 MPD ctr-1=i
CCN1CCN(c2ccc(S(=O)(=O)N3CCCCC3)cc2NC(=O)COc2cc(C)ccc2Cl)CC1,i,i,25*,-5.7*,i,i,i,i,54%*,i,i,
COc1cc2c(ccc3cc(OC)c(OC)c(O)c32)cc1O,i,i,i,i,i,·,·,·,·,·,·,
Brc1ccccc1/C=N/Nc1ccc2ccccc2n1,i,i,i,-6.2*,i,i,i,i,56%*,i,i,
Cc1cccc(N(CC(=O)NC2CCCCC2)C(=O)c2c(C)noc2C)c1,i,i,i,-6*,i,118%*,i,24%*,30%*,i,·,
CCOC(=O)CCSc1nc(C)cc(C(F)(F)F)c1C#N,i,i,i,i,i,·,·,·,·,·,·,
O=C(C1COc2ccccc2O1)N1CCN(c2nc3c(F)cc(F)cc3s2)CC1 (stereo unspecified),i,i,i,-8.5*,i,·,·,·,·,i,i,TRPC4 spec 2=i;TRPC4 spec=i;HEK293 MPD ctr 2-1=i;HEK293 MPD ctr-1=i
C/C(=N\Nc1ccc2nncn2n1)c1ccccn1,i,i,i,-7.4*,i,·,·,·,·,84%*,i,TRPC4 spec 2=71%*;TRPC4 spec=-36%*;HEK293 MPD ctr 2-1=i;HEK293 MPD ctr-1=-522%*
CCOC(=O)c1nc2cc3n(c(C)c-2c1C)C(C)C(CC)=C3C (stereo unspecified),i,i,i,-6.5*,i,158%*,174%*,24%*,34%*,52%*,i,
